Bioassay records (PubChem)
A selection: hits, their analogues and other compounds. The true share with any hit is near 2.8%.
HEK293 NFkB inh: inhibitors of the PMA/ionomycin-induced NF-kB reporter in HEK293 cells. inhibition, % at 3 µM. HEK-293 NF-kB luciferase reporter, luminescence. 62,000 compounds, 0.21% hits. AID 465;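 active = inhibition above the mean of all tested compounds plus 3 SD, cut at about 40% in these data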
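System: NF-kB luciferase reporter HEK-293 cells | Replication: Single test | Control set: DMSO vs reference inhibitor | Evaluation: % inhibition | Schedule: 1 h pretreatment, 16 h stimulation, 37 °C | Probe or stimulus: PMA with ionomycin | Compound dosing: One dose, 3 µM | Detection: Luciferase luminescence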
Jurkat viability: cytotoxicity toward Jurkat cells. Jurkat E6.1 viability, ATP luminescence, 48 h. 56,000 compounds, 1.2% hits. inhibition, % at 4 µM;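 active = inhibition above the mean inhibition of all tested compounds plus 3 SD, cut at about 28% in these data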
SF-1 act: activators of human nuclear receptor SF-1; CHO-K1 Gal4-SF-1 LBD luciferase reporter; % increase over DMSO SF-1-specific signal; activation, % at 10 µM; 65,000 compounds, 1.9% hits; AID 522;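 active = activation above the mean activation of all tested compounds plus 3 SD, cut at about 50% in these data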
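System: CHO-K1 cells with Gal4–hSF-1 LBD chimera plus Gal4-driven luciferase; quantity: 4,000 CHO-K1 cells per well; compound: one dose, 10 µM compound, 1% DMSO; times: 20 h compound treatment, 37 °C; measured by: SteadyLite luciferase luminescence; read-out: percent activation versus DMSO; benchmarks: DMSO and mock-transfected background; replicates: one test per compound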
MT1-MMP txn act: activates MT1-MMP transcription; HT1080 MT1-MMP promoter luciferase reporter, luminescence, overnight; hits give high values; activation factor at 10 µM; 86,000 compounds, 0.16% hits; AID 750;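 active = activation factor of at least 2 for MT1-MMP transcription at 10 µM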
RORA act: activates the human nuclear receptor RORA; P35398; CHO-K1 Gal4-RORA LBD luciferase reporter, luminescence; percent increase over mock-subtracted basal signal; 65,000 compounds, 1.5% hits; activation, % at 10 µM; AID 560;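 active = activation above the mean of all tested compounds plus 3 SD, cut at about 49% in these data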
Target sequence (P35398 whole entry, looked up, the tested form may be a part): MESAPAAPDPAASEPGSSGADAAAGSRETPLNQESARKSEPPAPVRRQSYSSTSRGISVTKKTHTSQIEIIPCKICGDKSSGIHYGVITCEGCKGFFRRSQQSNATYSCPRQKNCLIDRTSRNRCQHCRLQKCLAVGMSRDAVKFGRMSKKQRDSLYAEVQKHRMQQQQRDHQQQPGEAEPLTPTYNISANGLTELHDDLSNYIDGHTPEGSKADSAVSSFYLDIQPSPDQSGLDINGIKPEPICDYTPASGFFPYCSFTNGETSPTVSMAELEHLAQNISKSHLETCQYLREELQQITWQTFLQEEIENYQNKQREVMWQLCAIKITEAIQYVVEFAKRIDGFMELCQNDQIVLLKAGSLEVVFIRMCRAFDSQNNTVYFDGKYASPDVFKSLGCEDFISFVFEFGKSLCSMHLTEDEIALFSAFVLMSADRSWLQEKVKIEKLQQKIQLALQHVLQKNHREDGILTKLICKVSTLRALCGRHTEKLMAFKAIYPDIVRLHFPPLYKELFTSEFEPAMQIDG
Large screens that a line does not name were inactive.

CCOC(=O)c1sc(NC(=O)c2cccs2)cc1C	none
COc1ccc2oc(=O)c(-c3nnc(NCc4ccco4)s3)cc2c1	SF-1 act 81, RORA act 80
O=C(CSC1=NCCS1)Nc1ccnc2ccccc12	Jurkat viability 29
O=C(Cc1ccccc1)Nc1nc(-c2cccs2)cs1	RORA act 67
O=C(Nc1cnc2ccccc2c1)c1ccncc1	RORA act 74
O=C1CN(C(=O)COC(=O)c2cccc(S(=O)(=O)NCc3ccccc3)c2)c2ccccc2N1	none (no result: HEK293 NFkB inh, Jurkat viability, SF-1 act, RORA act)
CC(C)OC(=O)c1cccc(NC(=O)c2ccccc2)c1	MT1-MMP txn act 2.1 (no result: HEK293 NFkB inh, Jurkat viability, SF-1 act, RORA act)
COc1cc(NS(=O)(=O)c2ccc(C)cc2C)cc(OC)c1OC	Jurkat viability 39
Cn1cc(SCC(=O)O)c2ccccc21	none (no result: HEK293 NFkB inh, Jurkat viability, SF-1 act, RORA act)
Cc1ccccc1-n1ncc2c(SCC(=O)NCc3cccs3)ncnc21	Jurkat viability 39.9
CC(NC(=O)CSc1nc2ccccc2n1CCC#N)c1ccc(F)cc1 (centres undefined)	none (no result: HEK293 NFkB inh, Jurkat viability, SF-1 act, RORA act)
CN(C(=O)c1ccco1)c1nnc(C23CC4CC(CC(C4)C2)C3)s1	SF-1 act 76, RORA act 61
Cn1c(=O)c2c(ncn2Cc2cccc(Cl)c2)n(C)c1=O	none
Cn1c(SC2=CS(=O)(=O)c3ccccc32)nc2ccccc21	Jurkat viability 73.1
C#CCn1c(=NC(=O)c2cccs2)sc2cccc(OC)c21	SF-1 act 75.7, RORA act 78.9
CCn1c(SCc2nc3ccccc3s2)nc2cc(S(=O)(=O)N3CCOCC3)ccc21	SF-1 act 63
COCC(C)NC(=O)c1cc(-c2cccc(OC)c2)on1 (centres undefined)	SF-1 act 70.8
CC(=O)COc1ccc2c3c(c(=O)oc2c1C)CCCCC3	SF-1 act 53.9
COC(=O)c1cccc(C(=O)Nc2cnc3ccccc3c2)n1	SF-1 act 97
COc1ccc(N2CSC3=C(C#N)C(c4cc(OC)ccc4OC)CC(=O)N3C2)c(OC)c1 (centres undefined)	none (no result: MT1-MMP txn act)
COc1cc2c(cc1OC)C(C)N(C(=O)c1cc3ccccc3o1)CC2 (centres undefined)	Jurkat viability 28
CCCOc1ccc(C(=O)Nc2ccc(Cl)cn2)cc1	none (no result: HEK293 NFkB inh, Jurkat viability, SF-1 act, RORA act)
O=C(c1cc2c(=O)n3ccccc3nc2s1)N1CCOCC1	SF-1 act 60
CCOC(=O)c1cccc(NC(=O)c2cc3sccc3n2C)c1	SF-1 act 55
O=C(Cn1c2c(c(-c3ccccc3)cc1=O)CCCC2)N1CCCCCC1	none
CC(C)(C)NC(=O)c1nc2ccccc2s1	none (no result: HEK293 NFkB inh, Jurkat viability, SF-1 act, RORA act)
Cc1nnc2sc(-c3cc4ccccc4o3)nn12	RORA act 56.8
CCOC(=O)c1cnc(SCC(=O)c2ccccc2)nc1N	RORA act 58.6
CSC(=NC1CCCCC1)NS(=O)(=O)c1ccccc1	none (no result: Jurkat viability)
Cc1c(C(=O)Nc2ccc(Cl)cn2)oc2ccccc12	MT1-MMP txn act 2.1
Cc1cc2nnc(SCC(=O)NCc3cccs3)n2c2ccccc12	none (no result: HEK293 NFkB inh, Jurkat viability, SF-1 act, RORA act)
CCCC(=O)Nc1nn(CCC)c2nc3ccccc3cc12	none (no result: HEK293 NFkB inh, Jurkat viability)
Cc1ccc(C(=O)Nc2ccc(Cl)cn2)cc1	Jurkat viability 76.5
Nc1nc(Nc2ccc(Cl)cc2Cl)nc(C(F)(F)F)n1	SF-1 act 85, RORA act 56
O=c1sc(N2CCN(c3ccccc3F)CC2)nc2ccsc12	SF-1 act 72, RORA act 60
O=C(Nc1ccccn1)c1ccc(NC(=O)c2ccco2)cc1	SF-1 act 60, RORA act 71
CCOC(=O)C1CCN(S(=O)(=O)C(F)(F)c2nc3ccccc3s2)CC1	RORA act 71 (no result: Jurkat viability)
COc1ccc(C(=O)NC(=O)Nc2cc(C)ccn2)cc1	HEK293 NFkB inh 58.9
Nc1nc(Nc2ccccc2Br)nc(C(F)(F)F)n1	none
Cc1ccccc1C(=O)Nc1ccc(Cl)cn1	RORA act 56.4
Cc1ccc2oc(-c3ccc(NC(=O)CC(C)C)cc3)nc2c1	RORA act 55.2
COC(=O)C1C(=O)c2c([nH]c(C(=O)OC3CCCCC3)c2C)CC1C (centres undefined)	RORA act 77
CCOC(=O)C(C)Oc1cccc2c(=O)n(CC(=O)NCc3ccco3)ccc12 (centres undefined)	Jurkat viability 96.4
C=CCNc1nc(-c2c(C)nc3sccn23)cs1	none
Cc1csc(NC(=O)CSc2ncnc3c2cnn3-c2ccccc2Cl)n1	none
CCOC(=O)C1CCCN(c2c(Nc3ccc(C)c(C)c3)c(=O)c2=O)C1 (centres undefined)	none
O=C(CSCCSCC(=O)c1ccco1)c1ccco1	none
Cc1ccc(O)c(C(=O)c2cnc3c(c2)CN(CCC(C)C)C(=O)N3)c1	none
O=C1c2ccccc2NC(c2ccccn2)N1c1ccc(Cl)cc1 (centres undefined)	SF-1 act 64, RORA act 51
CC1CCN(S(=O)(=O)c2cccc(C(=O)NCc3cccs3)c2)CC1	none
CC(C)NC(=O)CN(c1cccc(Br)c1)S(C)(=O)=O	none
COc1ccc(CC(=O)Nc2cccc(-c3nnc(-c4ccccc4)o3)c2)cc1OC	Jurkat viability 33.3
COc1ccc(OC)c(C(C)NC(C)=O)c1 (centres undefined)	none
CCC(C)NC(=O)c1cc(-c2ccc(OC)cc2)on1 (centres undefined)	RORA act 59.9 (no result: Jurkat viability)
O=C(Nc1ccc(Cl)cn1)c1ccc2ccccc2n1	none (no result: HEK293 NFkB inh, Jurkat viability, SF-1 act, RORA act)
CN1CCN2c3ccccc3Cc3ccccc3C2C1 (centres undefined)	none (no result: HEK293 NFkB inh, Jurkat viability)
c1ccc(Nc2nc(-c3ccccn3)cs2)cc1	none (no result: HEK293 NFkB inh, Jurkat viability, SF-1 act, RORA act)
CC1CCCN(c2ncnc3c2cnn3-c2ccccc2)C1 (centres undefined)	none (no result: MT1-MMP txn act)
CC(=O)c1c(C)nc(-c2ccc(Cl)cc2)nc1N=CN(C)C	SF-1 act 75.6, RORA act 67.6
COc1ccc(-c2csc(N3CCOCC3)n2)cc1OC	RORA act 61
COc1cccc(C(C(=O)NCc2ccco2)N(C(=O)Cn2nnc3ccccc32)C2CC2)c1OC (centres undefined)	none
CC1CC(N(C(=O)c2ccco2)c2ccccc2)c2ccccc2N1C(=O)c1ccco1 (centres undefined)	none (no result: HEK293 NFkB inh, Jurkat viability, SF-1 act, RORA act)
CC(=O)Nc1nc(COc2ccccc2)cs1	RORA act 51
CCOc1cccc(C(=O)NC2CCCCC2)c1	SF-1 act 52.0
C#CCn1cnc2c(cnn2-c2ccc(C)c(C)c2)c1=O	SF-1 act 58 (no result: MT1-MMP txn act)
CCCCC(=O)Nc1ccc(Cl)cn1	none
C=CCn1c(SCC(=O)N2CCN(c3ccccc3)CC2)nnc1-c1ccco1	none (no result: HEK293 NFkB inh, Jurkat viability, SF-1 act, RORA act)
c1cncc(Nc2nc(-c3cccs3)cs2)c1	SF-1 act 76, RORA act 59
CS(=O)(=O)N1CCC(C(=O)Nc2ccc(Oc3ccccc3)cc2)CC1	none
CCCn1c(C)cc(C(=O)CN2C(=O)c3ccccc3C2=O)c1C	SF-1 act 65, RORA act 55
CCOc1ccc(NC(=O)c2cc3n(n2)C(C(F)(F)F)CC(c2ccco2)N3)cc1 (centres undefined)	RORA act 59.9
Oc1ccc2oc3c(c2c1)CCCC3	none (no result: HEK293 NFkB inh, Jurkat viability, SF-1 act, RORA act)
Cc1cc(C)n2nc(C(=O)NCc3ccccc3)cc2n1	none
Cn1c(=O)c2cc(S(=O)(=O)NCCC(=O)NCc3ccccc3Cl)ccc2n(C)c1=O	none
